MrgX1 ag – agonists of human MrgX1 receptor | MrgX1-HEK293 cells, Fluo-4 calcium fluorescence, agonist mode; stronger effect = higher value | Q96LB2 | B-score at 10 µM | actives 0.44% (n = 310,000);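 active = calcium response B-score plate-corrected fluorescence ratio at least 3 library SD, with starting fluorescence B-score inside 5 SD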
Target sequence (Q96LB2 whole entry, looked up): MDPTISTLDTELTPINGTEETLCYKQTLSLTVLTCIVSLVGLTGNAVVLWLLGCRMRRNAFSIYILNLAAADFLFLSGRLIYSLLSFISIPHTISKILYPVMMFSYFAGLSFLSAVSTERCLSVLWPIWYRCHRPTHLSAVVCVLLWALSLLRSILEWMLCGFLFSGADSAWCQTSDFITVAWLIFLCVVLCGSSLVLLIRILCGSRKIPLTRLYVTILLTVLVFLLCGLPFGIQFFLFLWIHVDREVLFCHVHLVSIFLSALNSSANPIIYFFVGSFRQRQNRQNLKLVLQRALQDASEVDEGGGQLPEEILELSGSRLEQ
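Material: HEK293 cells stably expressing human MrgX1 receptor | Quantity: 15,000 cells per well | Times: Cells plated overnight, dye loaded 0.5 h 37 °C, 0.5 h room temperature | Measured by: Kinetic Fluo-4 NW fluorescence of intracellular calcium | Control set: Positive and negative controls per plate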
MrgX1 PAM – allosterically activates human MrgX1 receptor signaling. Q96LB2. MrgX1-HEK293, Fluo-4 calcium flux, FDSS; stronger effect = higher value. B-score at 10 µM. actives 0.63% (n = 310,000). AID 588675;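 active = plate-corrected calcium response at least 3 library SD above typical, normal starting fluorescence, not activating the receptor alone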;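 also: compound read alongside a low EC10 to EC30 dose of BAM8-22 agonist; peak minus trough fluorescence over baseline measured at the second addition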
RGS4 pot – potentiators or activators of RGS4 | B-score at 10 µM | AID 463111 | HEK293 M3R/inducible RGS4, carbachol calcium flux Fluo4; stronger effect = lower value | actives 0.92% (n = 310,000);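 active = B-score of the integrated calcium signal more than 4 SD below the library mean, with starting fluorescence not abnormally high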;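 also: negative B-score means reduced calcium response which marks RGS4 activation or potentiation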
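Assay system: Inducible-RGS4 HEK293 cells carrying M3 receptor | Schedule: Compound preincubation 20 min at room temperature before agonist | Signal: Kinetic calcium fluorescence imaging with Fluo4-AM dye, 2 µM | Read-out basis: B score from integrated fluorescence ratio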
RGS4 block – inhibitors of human RGS4; P49798; HEK293 M3R/RGS4 inducible, Fluo-4 calcium flux; stronger effect = higher value; triggered by carbachol at its EC20; actives 0.45% (n = 310,000); B-score at 10 µM;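 active = B-score, a plate-corrected calcium signal, over three deviations above library mean, with baseline fluorescence within five deviations of library mean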;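 also: RGS4 expression induced by doxycycline in cells with stable M3 receptor; B-score is computed from the integrated fluorescence ratio over baseline after carbachol; higher B-score means a larger calcium signal and so more RGS4 inhibition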
Target sequence (P49798 whole entry, looked up): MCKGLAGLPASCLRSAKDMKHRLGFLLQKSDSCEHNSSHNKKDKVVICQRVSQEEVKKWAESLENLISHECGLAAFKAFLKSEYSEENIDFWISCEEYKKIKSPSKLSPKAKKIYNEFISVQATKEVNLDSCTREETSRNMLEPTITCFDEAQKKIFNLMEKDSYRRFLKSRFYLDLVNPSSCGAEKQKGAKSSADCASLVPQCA
MrgX1 antag – blocks BAM8-22 activation of human MrgX1 receptor; MRGX1-HEK293 calcium flux, Fluo-4, BAM8-22 antagonism; stronger effect = lower value; B-score at 10 µM; actives 1.3% (n = 310,000); AID 588676;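 active = calcium-response B-score plate-corrected more than 3 library SD below zero, starting fluorescence within 5 deviations, no agonist response on first addition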;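 also: peak minus trough fluorescence over baseline after final BAM8-22 challenge near maximal dose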
RGS4 inh valid – validation of RGS4 inhibitors | shares compounds with RGS4 block | HEK293 M3R/RGS4, carbachol calcium Fluo-4 fluorescence; carbachol added at its EC20; 0 = buffer wells, 100 = carbachol control | calcium response, % at 10 µM | actives 65% (n = 1,700) | AID 492999;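 active = duplicate-averaged calcium response above the buffer-only control mean plus 5 SD of those controls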;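 also: integrated fluorescence ratio F max minus min over baseline F0; higher response in RGS4-induced cells means RGS4 inhibition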
M3R Ca ctr – non-induced cell nonspecific activity of RGS4 inhibitors; activity (percent), % at 10 µM; actives 20% (n = 1,900); shares compounds with RGS4 block; HEK293 M3R non-induced, carbachol calcium Fluo-4; submaximal (EC20) carbachol stimulus; buffer wells 0%, carbachol control wells 100%; call rule not given here;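 also: RGS4 induction absent so cells express M3R without RGS4; higher means more calcium signal and flags a non-specific hit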
M3R basal Ca ctr – signal in non-induced cells without carbachol, RGS4 inhibitor counter-screen | shares compounds with RGS4 block | HEK293 M3R/RGS4 non-induced, Fluo-4 calcium, no carbachol; normalised: buffer wells 0%, carbachol wells 100% | calcium response (agonist-mode artifact), % at 10 µM | actives 22% (n = 1,900);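 active = duplicate-averaged calcium rise in uninduced cells above buffer wells' mean plus 5 SD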
* = called active by the depositor; i = inactive; . = no result given. Most compounds without a hit are left out; they make up all but 3.5% or so of the library.

SMILES	MrgX1 ag	MrgX1 PAM	RGS4 pot	RGS4 block	MrgX1 antag	RGS4 inh valid	M3R Ca ctr	M3R basal Ca ctr
CC(C)CC(COCc1ccc(F)cc1)N1CCN(C(=O)c2cccc(C(F)(F)F)c2)CCC1=O (stereo unspecified)	i	i	i	i	i	.	.	.
CCOC(=O)C1(CC2CCCCO2)CCN(S(=O)(=O)c2ccsc2)CC1 (stereo unspecified)	i	i	i	i	i	.	.	.
O=C1C(=O)N(Cc2ccccc2)C(=O)N1CCN1C(=O)c2ccccc2C1=O	i	i	i	i	i	.	.	.
Cc1[nH]nc2c1C(c1ccc(-c3ccccc3C#N)o1)C(C#N)=C(N)O2 (stereo unspecified)	i	i	i	9.8*	i	24%*	i	8.5%*
O=C(c1ccc(Br)cc1)N1CCC2(CC1)NCCc1[nH]cnc12	i	i	i	i	i	.	.	.
O=C(NCCN1C(=O)S/C(=C\c2ccc(Cl)c(Cl)c2)C1=O)C1COc2ccccc2O1 (stereo unspecified)	i	i	i	4.9*	i	8.0%*	i	i
O=C(CSCC(=O)N1CCCCC1)Nc1nc(-c2ccc(Cl)s2)cs1	i	i	i	9.3*	i	i	i	i
COc1ccc(C2C(C#N)=C(N)Oc3cc(O)ccc32)cc1OC (stereo unspecified)	i	i	i	i	i	.	i	i
COc1ccccc1CNC(=O)CCNS(=O)(=O)c1ccc2c(c1)oc(=O)n2C	i	i	i	i	i	.	.	.
CCOc1ccc2nc(NCCCNS(=O)(=O)c3ccccc3)c(C#N)cc2c1	i	i	i	i	i	.	.	.
COc1cc2c(cc1OC)-c1cc(Nc3ccc(F)cc3)nc(=O)n1CC2	i	i	i	i	i	i	i	i
O=C1Cc2ccccc2C(=O)N1c1ccccc1	i	i	i	5.6*	i	5.0%*	i	i
CC(Nc1nc(-c2cccc(Br)c2)cs1)c1nc2cc(Cl)c(N3CCCCC3)cc2n1CCOCCO (stereo unspecified)	i	i	i	8.2*	i	10%*	i	i
CC(NC(=O)c1ccccc1SCC(=O)N1CCCC1)c1ccc(F)cc1 (stereo unspecified)	i	i	i	i	i	.	.	.
COc1ccccc1CNC(=O)CS(=O)(=O)c1ccc(C)cc1	i	i	i	i	i	.	.	.
CCOc1ccc(/C=c2\sc3nc(-c4ccco4)nn3c2=O)cc1OCC	i	i	i	6*	i	8.5%*	i	133%*
COc1ccc(C)cc1NC(=O)CN1C(=O)COc2ccc(C)cc21	i	i	i	i	i	.	.	.
COc1cc(/C=C2/C(=O)NN(c3cccc(F)c3)C2=O)ccc1OC(=O)c1ccco1	i	i	i	i	i	.	i	i
c1ccc(CCNc2ncnc3nc[nH]c23)cc1	i	i	i	i	i	.	.	.
COc1cc(OC)c(NC(=O)Cn2cnc3sc(C)c(S(=O)(=O)N4CCOCC4)c3c2=O)cc1Cl	i	i	i	i	i	.	.	.
O=C(O)CC(NC(=O)c1ccncc1)c1ccccc1 (stereo unspecified)	i	i	i	i	i	.	.	.
O=C1c2ccc([N+](=O)[O-])cc2S(=O)(=O)N1Cc1ccccc1	i	i	i	i	i	.	.	.
CCC(=O)Nc1ccc(NC(=O)c2ccc3c(c2)OCO3)cc1	i	i	i	i	i	.	.	.
Cc1ccc(N(Cc2cc3ccc(C)cc3[nH]c2=O)C(=O)c2ccco2)cc1	i	i	i	i	i	i	i	i
Cc1cccc(NC(=O)CC2C(=O)NCCN2C(=O)Nc2ccc(Cl)cc2)c1 (stereo unspecified)	i	i	i	9.1*	i	26%*	46%*	i
SMILES	MrgX1 ag	MrgX1 PAM	RGS4 pot	RGS4 block	MrgX1 antag	RGS4 inh valid	M3R Ca ctr	M3R basal Ca ctr
CC(=O)Nc1ccc(NC(=O)COC(=O)/C(=C/c2ccccc2)n2nnnc2C)cc1	i	i	i	6.4*	i	18%*	i	i
CC(NC(=O)CN(C)CC(=O)Nc1ccc(Cl)c(C(F)(F)F)c1)c1ccccc1 (stereo unspecified)	i	i	i	i	i	.	.	.
CCOc1ccccc1N1CCN(Cc2cn[nH]c2-c2ccc(F)cc2)CC1	i	i	i	6.8*	i	44%*	44%*	i
O=C(NCc1ccccn1)C1CCN(Cc2cnn(-c3ccccc3)c2-n2cccc2)CC1	i	i	i	i	i	.	.	.
O=C(CNC(=O)c1ccc(F)cc1)c1ccc(Cl)cc1	i	i	i	i	i	.	.	.
COc1ccc2[nH]cc(CCn3ccc(O)c(C/C=C/c4ccccc4)c3=O)c2c1	i	i	i	7.3*	i	18%*	i	i
Cc1ncoc1C(=O)N1CCCC(C(=O)c2ccc(-c3ccccc3)cc2)C1 (stereo unspecified)	i	i	i	i	i	.	.	.
CCOc1ccc(C(NC(=O)CC)c2c(O)ccc3ccccc23)cc1 (stereo unspecified)	i	i	i	i	i	.	.	.
CCOC(=O)C1CCN(Cc2cc(=O)oc3cc(C)ccc23)CC1	i	i	i	5.5*	i	i	i	i
CC(=O)Oc1ccc2ccccc2c1C(NC(=O)Cc1ccccc1)c1ccc(Cl)cc1 (stereo unspecified)	i	i	i	i	-5.9*	.	i	i
COc1ccc2cc(-c3[nH]ncc3CN3CCCN(c4ccccc4)CC3)ccc2c1	i	i	i	5.5*	i	20%*	40%*	i
O=C(NNC(=S)NC(=O)c1cccc([N+](=O)[O-])c1)c1ccc(O)cc1	i	i	i	i	i	.	.	.
O=C1ON=C(c2ccccc2)/C1=C/c1ccc(O)c(O)c1	i	i	i	5.7*	i	26%*	i	53%*
CCC(NC(=O)Nc1cc(C)on1)(C(F)(F)F)C(F)(F)F	i	i	i	i	i	.	.	.
